From ChEMBL document CHEMBL1123657, “Anthrapyrazole anticancer agents. Synthesis and structure-activity relationships against murine leukemias” (J Med Chem, 1987)

Legend:
L1210 = test: Tested in vitro against murine L1210 leukemia.; assay type: functional, cell-based; settings: Mus musculus
P388 [1] = test: Optimal dose per injection in mg/kg required to inhibit growth of P388 leukemia cells in mice; assay type: functional, Mus musculus
Summary of the method: (§1)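 P388 leukemia implanted ip in mice; drug given ip on days 1 and 5 (ip/ip; D1,5), dosed in mg/kg per injection. Read-out is treated/control (T/C, %) with cures counted, reported at the optimal dose.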

P388 [2] = test: Activity against P388 leukemia cells in mice, by intraperitoneal dosing and net log tumor cell kill was reported; assay type: functional, Mus musculus
P388 [3] = test: Inhibition of P388 leukemia cells in mice, measured as percent treated to the control values with the number of 30 day survivors; assay type: functional, Mus musculus; summary of the method: as §1

Row | Compound | IC50 (L1210) | Dose (P388 [1]) | Activity (P388 [2]) | T/C (P388 [3])
1 | CCN(CC)CCNc1ccc2c3c(nn2CC(O)CN(CC)CC)-c2c(O)ccc(O)c2C(=O)c13.Cl (stereo unspecified) | 1300 nM | 100 mg/kg | 1.2 | –
2 | CCN(CC)CCn1nc2c3c(c(NCCNCCO)ccc31)C(=O)c1ccccc1-2.Cl | 32 nM | 25 mg/kg | 2.6 | 169%
3 | CNCCNc1ccc2c3c(nn2CCN)-c2c(O)ccc(O)c2C(=O)c13 | 700 nM | – | – | –
4 | CNCCn1nc2c3c(c(NCCNCCO)ccc31)C(=O)c1c(O)ccc(O)c1-2.Cl | 440 nM | 3.12 mg/kg | >6.8 | 324%
5 | Cl.NCCCNc1ccc2c3c(nn2CCCNCCO)-c2c(O)ccc(O)c2C(=O)c13 | 1800 nM | 100 mg/kg | 3.4 | 185%
6 | CN(C)CCNc1ccc2c3c(nn2CCNCCO)-c2ccccc2C(=O)c13.Cl | 32 nM | 6.25 mg/kg | 3.1 | 174%
7 | CCN(CC)CCn1nc2c3c(c(NCCN4CCNCC4)ccc31)C(=O)c1ccccc1-2.Cl | 500 nM | 25 mg/kg | -1.3 | 109%
8 | CCN(CC)CCn1nc2c3c(c(NCCN4CCN(C(=O)OCc5ccccc5)CC4)ccc31)C(=O)c1ccccc1-2 | 390 nM | – | – | –
9 | Cl.NCCn1nc2c3c(c(NCCNCCO)ccc31)C(=O)c1ccccc1-2 | 80 nM | 25 mg/kg | 3.7 | –
10 | CCN(CC)CCNc1ccc2c3c(nn2CCO)-c2ccccc2C(=O)c13.Cl | 880 nM | 400 mg/kg | 0.8 | 145%
11 | Cl.Cn1nc2c3c(c(NCCNCCO)ccc31)C(=O)c1c(O)ccc(O)c1-2 | 150 nM | 100 mg/kg | 2.9 | –
12 | Cl.Cn1nc2c3c(c(NCCN)ccc31)C(=O)c1c(O)ccc(O)c1-2 | 240 nM | 12.5 mg/kg | 0 | 138%
13 | CCCCCCNc1ccc2c3c(nn2CCN(CC)CC)-c2ccccc2C(=O)c13.Cl | 2000 nM | 200 mg/kg | -1.4 | 110%
14 | CCN(CC)CCNc1ccc2c3c(nn2CCNCCO)-c2ccccc2C(=O)c13.Cl | 60 nM | 12.5 mg/kg | 1.8 | 158%
15 | Cl.NCCn1nc2c3c(c(NCCCNCCO)ccc31)C(=O)c1c(O)ccc(O)c1-2 | 870 nM | 6.25 mg/kg | 3.4 | 194%
16 | CN(C)CCNc1ccc2c3c(nn2CCNCCO)-c2c(O)ccc(O)c2C(=O)c13.Cl | 230 nM | 12.5 mg/kg | >6.6 | 250%
17 | Cl.Cn1nc2c3c(cccc31)C(=O)c1c(NCCNCCO)cccc1-2 | 1200 nM | 200 mg/kg | -1.3 | 118%
18 | CN(C)CCN(C)c1ccc2c3c(nn2CCNCCO)-c2c(O)ccc(O)c2C(=O)c13.Cl | 630 nM | 12.5 mg/kg | 4.9 | –
19 | CN(C)CCCn1nc2c3c(c(NCCCN)ccc31)C(=O)c1c(O)ccc(O)c1-2.Cl | 800 nM | 25 mg/kg | 4 | 212%
20 | Br.CCN(CC)CCn1nc2c3c(c(NCCNC)ccc31)C(=O)c1c(O)ccc(O)c1-2 | 7400 nM | 25 mg/kg | >7.1 | –
21 | Cl.OCCNCCNc1ccc2c3c(c4ccccc4c(O)c13)N=N2 | 2200 nM | 100 mg/kg | -0.8 | 126%
22 | CN(CCO)CCn1nc2c3c(c(NCCNCCO)ccc31)C(=O)c1c(O)ccc(O)c1-2.Cl | 330 nM | 12.5 mg/kg | 4.2 | –

Row | Compound | IC50 (L1210) | Dose (P388 [1]) | Activity (P388 [2]) | T/C (P388 [3])
23 | Cl.O=C1c2c(O)ccc(O)c2-c2nn(CCNCCO)c3ccc(NCCCN(CCO)CCO)c1c23 | 920 nM | 100 mg/kg | 3.6 | 194%
24 | CN(C)CCNc1ccc2c3c(nn2Cc2ccccc2)-c2c(O)ccc(O)c2C(=O)c13.Cl | 860 nM | 25 mg/kg | -1.5 | 104%
25 | CN(C)CCNCCNc1ccc2c3c(nn2CCN)-c2c(O)ccc(O)c2C(=O)c13.Cl | 930 nM | 50 mg/kg | 6.4 | 242%
26 | CCN(CC)CCCCCCCNc1ccc2c3c(nn2CCN(CC)CC)-c2ccccc2C(=O)c13.Cl | 630 nM | 25 mg/kg | -1.5 | 104%
27 | NCCCNc1ccc2c3c(nn2CCN)-c2c(O)ccc(O)c2C(=O)c13 | 310 nM | – | – | –
28 | CN(C)CCn1nc2c3c(c(NCCN)ccc31)C(=O)c1c(O)ccc(O)c1-2.Cl | 220 nM | 12.5 mg/kg | >6.6 | 263%
29 | CN(C)CCCn1nc2c3c(c(NCCNCCO)ccc31)C(=O)c1c(O)ccc(O)c1-2.Cl | 590 nM | 12.5 mg/kg | 5.4 | –
30 | Cl.O=C1c2c(NCCNCCO)cccc2-c2nn(CCNCCO)c3cccc1c23 | 390 nM | 12.5 mg/kg | -0.3 | 133%
31 | CCN(CC)CCNc1ccc2c3c(nn2C)-c2c(O)ccc(O)c2C(=O)c13.Cl | 450 nM | 400 mg/kg | 1.3 | 152%
32 | Cl.O=C1c2ccccc2-c2nn(CCO)c3ccc(NCCNCCO)c1c23 | 1800 nM | 25 mg/kg | -0.9 | 125%
33 | CCN(CC)CCNc1ccc2c3c(nn2CCNCCO)-c2c(O)ccc(O)c2C(=O)c13.Cl | 510 nM | 50 mg/kg | >6.7 | –
34 | COCCn1nc2c3c(c(NCCNCCO)ccc31)C(=O)c1c(O)ccc(O)c1-2.Cl | 1600 nM | 100 mg/kg | 0.3 | 140%
35 | CCN(CC)CCNc1ccc2c3c(c4ccccc4c(O)c13)N=N2.Cl | 1500 nM | 400 mg/kg | -1.4 | 111%
36 | CN(C)CCNCCNc1ccc2c3c(nn2CCNCCO)-c2c(O)ccc(O)c2C(=O)c13.Cl | 760 nM | 50 mg/kg | >6.8 | 254%
37 | Cl.NCCNc1ccc2c3c(nn2CCNCCO)-c2c(O)ccc(O)c2C(=O)c13 | 1600 nM | 3.12 mg/kg | 4.8 | 197%
38 | Cl.NCCNCCNc1ccc2c3c(nn2CCNCCO)-c2c(O)ccc(O)c2C(=O)c13 | 330 nM | 25 mg/kg | >6.6 | 277%
39 | CNc1ccc2c3c(nn2CCNCCO)-c2ccccc2C(=O)c13.Cl | 740 nM | 200 mg/kg | -0.7 | 127%
40 | Cl.NCCNc1ccc2c3c(nn2CCNCCO)-c2ccccc2C(=O)c13 | 69 nM | 25 mg/kg | 4.4 | –
41 | CCN(CC)CCNc1cccc2c1C(=O)c1cccc3c1c-2nn3CCN(CC)CC.Cl | 600 nM | 50 mg/kg | -1.5 | 103%
42 | CCN(CC)CCn1nc2c3c(c(NCCN4CCOCC4)ccc31)C(=O)c1ccccc1-2.Cl | 480 nM | 400 mg/kg | >6.8 | –
43 | Cl.O=C1c2c(O)ccc(O)c2-c2nn(CCNCCO)c3ccc(NCCNCCO)c1c23 | 740 nM | 6.25 mg/kg | 4.6 | –
44 | CN(C)CCNc1ccc2c3c(nn2CCO)-c2c(O)ccc(O)c2C(=O)c13.Cl | 15 nM | 200 mg/kg | 6.6 | 283%
